Test: Toxicity liver stage against HepG2, at 10uM
Assay type: cell-based
Design: test concentration 10 uM, cell line HepG2-A16-CD81EGFP
Conditions: human, HepG2-A16-CD81EGFP cells; read-out: INHIBITION
Outline: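 Uninfected HepG2-A16-CD81EGFP cells, 3 × 10^3 per well, 1536-well, plated on prespotted compound at 10 μM final, parasite-free screening media added to match infected plates; puromycin 10 μM positive, DMSO 0.5% negative; run in parallel with 48 h PbLuc assay at 37 °C, 5% CO2; viability by CellTiter-Glo luminescence, normalized to controls.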

Structure (SMILES) | cytotoxicity at 10 µM
COC(=O)COn1c(SC(C)C)nc2ccccc2c1=O | -6.17%
COc1ccc(NC(=O)C2OC(c3cccs3)=NN2C(C)=O)cc1 (configuration not stated) | -1.6%
CC(C)(Oc1ccc(C(N)=O)cc1)C(=O)N(CCC#N)CC1CCCO1 (configuration not stated) | 5.55%
COc1ccccc1CN1CC(O)CN(S(=O)(=O)C(C)C)CC1=O (configuration not stated) | -12.4%
CCOC(=O)N1CC(=O)N(CCc2ccccc2)CC(O)C1 (configuration not stated) | -4.73%
O=C(Cc1cnc(-c2c(Cl)cccc2Cl)s1)N1CCC2(CC1)OCCO2 | -0.367%
Cc1nc(NC(=O)CCN2C(=O)c3ccccc3NC2C(C)C)sc1C (configuration not stated) | 0.308%
Cc1ccc(C(=O)NC2CC2)c(-n2cnnn2)c1C | -2.27%
O=C(CCc1nnc2ccccn2c1=O)NCc1ccco1 | -7.51%
O=C(CC1CSc2nccc(=O)n21)NCc1ccco1 (configuration not stated) | -7.2%
CCCc1cc(=O)n(CC(=O)NCCOC)c(-n2nc(C)cc2C)n1 | 1.69%
CCCC(=O)N1CCC(c2nn(C)c(=O)n2-c2ccccc2)CC1 | 5.91%
CN1[C@H](CN2CCCC2)C[C@@H]2CN(C(=O)c3ccsc3)CC[C@@H]21 | 0.847%
Cc1ccc(CSc2ncc(Br)c(C(=O)O)n2)cc1 | -2.3%
CC(C)(C)NC(=O)c1nn(C2CCS(=O)(=O)C2)c2c1CCCC2 (configuration not stated) | 10.1%
CC1(C)OCC(CNC(=O)c2cnn(-c3ccc(Cl)cc3)c2N)O1 (configuration not stated) | 2.31%
CC(C)CNC(=O)CN(Cc1ccc(F)cc1)S(C)(=O)=O | 10.2%
COc1ccccc1C(=O)Nc1c(F)c(C(=O)N2CCCC2)nn1C | 5.83%
CCCN1CCN(C(=O)C(C)n2cc(Br)cn2)CC1 (configuration not stated) | -18.8%
CCn1ncc(S(=O)(=O)N[C@@H]2CCC[C@@H](n3ccnc3)[C@@H]2O)c1C | 1.18%
Cc1cc(N(C)C)cc(C2CCN(S(=O)(=O)c3cccnc3)C2)n1 (configuration not stated) | 4.26%
Cc1ncc(-c2ccccn2)c(CCNC(=O)CCC2CCCO2)n1 (configuration not stated) | 11.7%
OC1(CNc2cccc(F)c2)CCNCC1 | 5.38%

Structure (SMILES) | cytotoxicity at 10 µM
CNC(=O)C(c1cccc(Cl)c1)C(C)C (configuration not stated) | 2.02%
CC(=O)NCCNC(=O)c1sccc1Br | 4.2%
O=S(=O)(c1cncc(F)c1)N1CCSC2(CCCCC2)C1 | 9.48%
O=C(NS(=O)(=O)c1cccnc1)C1CC(c2ccccc2)=NO1 (configuration not stated) | -8.87%
CCOc1nnc(CN2CCN(CCOC)C(CC)C2)s1 (configuration not stated) | -5.73%
Cc1cc(N2CCCC2c2cccnc2)nc(C)n1 (configuration not stated) | -8.3%
Cn1cccc(NC(=O)NCCOCc2ccccc2)c1=O | -37.8%
CCC(=O)Nc1ccc(C(C)Nc2nc3c(cnn3C)c(=O)[nH]2)cc1 (configuration not stated) | 4.01%
Cc1cc(CSCc2cc(C)on2)on1 | 6.42%
COc1ccc(CNC2CCc3ncnn3C2)cc1OCCCC#N (configuration not stated) | -5.45%
COCC(=O)N[C@H](C(=O)NC(C)c1cccc(C)c1C)C(C)C (some centres not stated) | 5.38%
CC(NC(=O)NCC(C)(C)C(N)=O)c1nc(-c2ccccc2)cs1 (configuration not stated) | 12.7%
CCC(C)NC(=O)CN1CCOCC1 (configuration not stated) | -5.74%
Cc1ccc(C2COCCN2C(=O)c2ccc(C)s2)o1 (configuration not stated) | -3.9%
OCC(CO)Nc1cccc(C(F)(F)F)n1 | 0.409%
COCc1noc(C2(c3cccc(Cl)c3)CCOCC2)n1 | -2.93%
COc1cc(NCc2c(C)noc2C)c(OC)cc1Cl | 47%
COCCCNC(=O)Nc1cc(-c2ccccc2C)nn1CCO | -0.267%
CCOCC1CCN(C(=O)Nc2ccc3c(c2)CCCO3)C1 (configuration not stated) | 10.6%
CC(C)(CNc1cc(F)ccc1F)S(C)(=O)=O | -2.94%
Cn1cc(Br)cc1C(=O)NC1(C#N)CC1 | 21.8%
NCc1ccc(Oc2cccc(Cl)c2Cl)nc1 | 4.75%
NS(=O)(=O)c1ccc(CNCC(=O)NCc2ccc(Cl)cc2Cl)cc1 | -48.6%

Structure (SMILES) | cytotoxicity at 10 µM
COc1cc(NC2CCCNC2)cc(OC)c1 (configuration not stated) | -9.57%
COc1ccc(CNC(C)c2cnc3cc(C)nn3c2C)cc1 (configuration not stated) | -4.86%
Cc1nc(C)c(CNCC2CCCn3ccnc32)s1 (configuration not stated) | -14.6%
Cc1ccc(CC2CCCN2CC(=O)NCc2ccccn2)cc1 (configuration not stated) | 6.46%
OCc1nnc2n1CCN(c1cnccn1)C2 | 5.59%
CC(C)NC(=O)N1CC[C@H]2N(C)CC[C@@]2(C(=O)Nc2cccnc2)CC1 | -109%
CS(=O)(=O)N1C[C@@H]2COC[C@]2(COCC(=O)N2CCCC2)C1 | -114%
CN1CCN(S(=O)(=O)C2CC2)Cc2cccnc21 | -108%
CC(C)N1Cc2c(C(=O)N3CCN(C)CC3)nn(C)c2C1 | -104%
Cn1ccnc1CN1C[C@@H]2OCCN(c3ncccn3)[C@@H]2C1 | -73%
CN(Cc1ccncc1)C1CC2(CCN(Cc3ccccn3)CC2)C1 | -90.4%
CCOCC1CN(C(=O)N2CCCC2)Cc2cnn(CC)c21 (configuration not stated) | -77.5%
CC1=N[C@@]2(CC[C@@H]3CN(C(=O)NCc4ccccc4C)C[C@@H]32)C(=O)N1 | -74.9%
Cn1cc(CN2CCCC3(CCN3S(C)(=O)=O)C2)cn1 (configuration not stated) | -68.4%
CCN1CCC2(COCc3cnc(-c4cccnc4)nc32)C1 (configuration not stated) | 4.04%
Cc1ncc(-c2ccnc(N3CCCCC3)n2)c(=O)[nH]1 | 7.53%
Cc1ccc(C(=O)O)cc1CNC(=O)CN1CC(C)(C)[C@@](C)(O)C1 | -6.03%
O=C1OCC(CO)N1Cc1cccc(Cl)c1F (configuration not stated) | 0.739%
CCN(Cc1cn(C)nc1-c1ccc2c(c1)OCCO2)CC1CCCO1 (configuration not stated) | 2.85%
O=C(NC1CCCC1)N1C[C@H]2CN(c3ccncc3)C[C@@]2(C(=O)O)C1 | 11.3%
CCN(CC1CCCCO1)C(=O)CCNC(=O)c1ccccc1F (configuration not stated) | -42.9%
c1cncc(-c2cccc(-c3ccn(CCN4CCCCC4)n3)c2)c1 | 2.54%
CCCc1ccc(C(=O)N2CCc3c(nc(C)nc3N(C)C)C2)cc1 | -1.34%

Structure (SMILES) | cytotoxicity at 10 µM
Cn1nc(C2CC2)c2c1NC(=O)CC2c1cc(CN2CCCC2)cs1 (configuration not stated) | -2.2%
c1cc2c(cc1OC[C@@H]1CCCN3CCCC[C@H]13)OCCO2 | -2.48%
O=C(c1cccc(-n2cccn2)c1)N1CCOC(CCO)C1 (configuration not stated) | 0.0642%
CC(C)N1CCOC(CC(=O)N2CCCN(Cc3cccs3)CC2)C1 (configuration not stated) | -12.2%
Cc1nccn1CCC(=O)N1CCCN(c2ccccc2)CC1 | -6.08%
Cc1nn(C)c2nc(NC(C)c3n[nH]c(=O)[nH]3)sc12 (configuration not stated) | 4.91%
CCN(CC)C(=O)c1ccc(Cl)c(NC(=O)c2csnn2)c1 | 7.3%
CNc1ncc(CN(C)C(=O)c2cccc(-n3cnnc3)c2)cn1 | 1.5%
CN(C)C(=O)CN1CC=C(c2cnn(Cc3ccccc3)c2)CC1 | -6.12%
CCCc1nnc(C(=O)N(C)Cc2cnc3ccccn23)o1 | -3.41%
OC1CN(Cc2cccc(N3CCOCC3)c2)Cc2ccccc21 (configuration not stated) | -3.15%
CO[C@H]1C[C@@H](O)C12CCN(C(=O)CCSCc1ccc(F)cc1)CC2 | -5.22%
CN(Cc1cccc(C(=O)Nc2ccnn2C)c1)CC1(C)COC1 | -5.84%
COc1ccc(OC2CCN(C(=O)CCc3nc(Cl)n[nH]3)CC2)cc1 | 4.47%
O=C(CCN1CCCCO1)N1CC[C@H](O)[C@@H](O)C1 | -1.77%
COCCn1ccnc1CN1CCc2[nH]cnc2C1c1cccc(O)c1 (configuration not stated) | -2%
O[C@H]1[C@H](NCCc2ccccn2)c2ccccc2C12CCNCC2 | 13.7%
Cc1ccnc(NC(=O)C(C)Cn2cncn2)c1 (configuration not stated) | 0.298%
CNS(=O)(=O)CCNC(=O)[C@@]12CNC[C@@H]1CN(C1CCCC1)C2 | 1.3%
CCOc1ccc(C(=O)N2CCCC2Cn2cc(C)cn2)cn1 (configuration not stated) | -20.2%
Cc1ccc(CC(=O)N2CCN(CC(O)C(C)(C)C)CC2)cn1 (configuration not stated) | -4.51%
CC(C)Cc1nc(CN2CCOC(Cn3cccn3)C2)no1 (configuration not stated) | -28.9%
CCc1nc(C2CCCN2Cc2nccn2CC(F)(F)F)no1 (configuration not stated) | -17.2%

Structure (SMILES) | cytotoxicity at 10 µM
CN(C)c1ncccc1CNC(=O)NCCN(C)C1CCCC1 | -11.9%
CCOCC(O)CN1CCN(C(=O)c2ccc(OC)cc2F)CC1 (configuration not stated) | -11.9%
Cc1nnc2n1CCN(Cc1csc(-c3ccc(F)cc3)n1)C2 | -6.78%
NC(=O)c1cc(C2CCCN(CCc3ccccn3)C2)n[nH]1 (configuration not stated) | -8.44%
COc1ccc(OCCCN2CCOC(Cn3cccn3)C2)cc1 (configuration not stated) | 5.34%
CN(CCNC(=O)Nc1ccncc1)C1CCCCC1 | -0.39%
Cc1cc(CN(C)C(=O)NC2CCS(=O)(=O)C2)no1 (configuration not stated) | -1.61%
COCCN1CCc2c(cnc(-c3ccoc3)c2C(=O)O)C1 | 0.908%
CCC(CC)C(=O)N1CCC2(C1)CN(c1ccccc1)C(=O)CN2C (configuration not stated) | 3.5%
CCN1CCOCC12CCN(C(=O)Cc1ccccc1)CC2 | -75.3%
CCS(=O)(=O)NC[C@]12COC[C@H]1CN(Cc1sccc1C)C2 | -75.2%
CNC(=O)[C@H]1C[C@@H]2CN(Cc3csc(C)n3)C[C@@H]2N1S(C)(=O)=O | -3.78%
O=C(NCc1ccccn1)[C@H]1COC[C@H]2CN(C3CCCC3)C[C@H]21 | -73.6%
Cc1ccc(C(=O)N2Cc3c(CN4CCCCC4)nn(C)c3C2)o1 | -1.94%
CC(=O)N1CCCCC12CCCN(Cc1ccco1)C2 (configuration not stated) | 4.59%
CN(C)C[C@]12COC[C@H]1CN(Cc1ccc3c(c1)OCO3)C2 | -123%
c1csc(CN2Cc3nccn3CC(Cn3cncn3)C2)n1 (configuration not stated) | -9.35%
O=C(c1cnccn1)N1C[C@H]2CC[C@@H](C1)N(C(=O)Cc1ccsc1)C2 | -13.3%
COc1ccc(-n2cc3nc(N)[nH]cc-3c2=O)cc1 | 6.25%
Cc1cc(C(=O)NC2CCC3(CCC(=O)N3C)CC2)no1 (configuration not stated) | -0.361%
